# CAL PDZ FP-1: inhibitors of human CAL PDZ peptide binding; purified CAL PDZ, TMR-peptide fluorescence polarization, 1 h; inhibition, % at 24.9 µM; hit rate 0.92% among 300,000; AID 602252;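 active = mean inhibition of at least 30% with at least half of replicates also reaching 30%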;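 note: 0% = DMSO neutral control and 100% = excess unlabeled competitor peptide PRC23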
# S100A4 inh HTS: blocks human S100A4 binding to myosin IIA peptide; P26447; S100A4/TAMRA-MyoIIA peptide fluorescence polarization; inhibition, % at 10.7 µM; hit rate 0.14% among 360,000; AID 652163;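 active = mean inhibition of at least 70% across replicates, with every replicate also reaching that level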
#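 Material: human S100A4 monomer with TAMRA-labelled myosin IIA peptide; buffer or medium: HEPES pH 7.2 with CaCl2, KCl, NaCl, DTT, Triton; compound dosing: one concentration per compound; schedule: 5 min incubation before reading; benchmarks: neutral control DMSO, positive control TFP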
# CDK5 p35 inh: inhibitors of human CDK5/p35 kinase; inhibition, % at 10 µM; Recombinant CDK5/p35, ADP-Glo luminescence, 60 min; hit rate 0.01% among 330,000; Q00535+Q15078;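 active = highest replicate inhibition of at least 50% and at least 75% of replicates reaching 50%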;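 note: plate controls were DMSO neutral control for no effect and GW8510 at 10 µM for full effect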
# Target sequence (Q00535 whole entry, looked up): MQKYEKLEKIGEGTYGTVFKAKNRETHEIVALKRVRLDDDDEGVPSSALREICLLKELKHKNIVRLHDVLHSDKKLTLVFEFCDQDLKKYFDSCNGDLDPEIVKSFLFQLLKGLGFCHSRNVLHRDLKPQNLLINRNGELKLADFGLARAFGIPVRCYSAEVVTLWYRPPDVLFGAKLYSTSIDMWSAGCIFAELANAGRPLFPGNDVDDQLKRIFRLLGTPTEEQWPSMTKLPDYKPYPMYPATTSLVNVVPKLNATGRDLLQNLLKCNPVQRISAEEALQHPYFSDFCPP
# Target sequence (Q15078 whole entry, looked up): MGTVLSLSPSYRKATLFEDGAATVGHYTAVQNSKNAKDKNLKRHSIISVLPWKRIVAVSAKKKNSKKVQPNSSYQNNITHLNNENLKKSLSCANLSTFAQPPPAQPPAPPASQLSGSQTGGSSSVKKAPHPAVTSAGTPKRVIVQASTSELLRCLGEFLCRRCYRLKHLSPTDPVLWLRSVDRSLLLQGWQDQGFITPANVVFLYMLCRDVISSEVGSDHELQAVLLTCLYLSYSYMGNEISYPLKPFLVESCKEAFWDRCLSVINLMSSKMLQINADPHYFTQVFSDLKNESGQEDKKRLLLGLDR
# dFosB act: mouse delta FosB homodimer activation; P13346; purified delta FosB, TAMRA-CDK5 oligo fluorescence polarization; percent of positive-control signal above neutral wells; activation, % at 25 µM; hit rate 0.99% among 340,000;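 active = mean activation above about 17%, with every replicate also reaching it, limit read from the data, passing the limit was not always enough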
# CAL PDZ FP-2: inhibitors of human CAL PDZ peptide binding. purified CAL PDZ, TMR-peptide fluorescence polarization, 1 h. inhibition, % at 20 µM. hit rate 0.02% among 330,000. AID 504414;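 active = highest replicate inhibition of at least 40%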;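 note: plate controls were DMSO neutral control wells for no effect and unlabeled competitor peptide control wells for full effect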
#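 Material: tagged CAL PDZ domain; buffer or medium: 25 mM sodium phosphate pH 7.4, 150 mM NaCl, TCEP, IgG, Thesit; compound dosing: single point, 20 µM; schedule: 1 h incubation at room temperature before polarization reading; measured by: FP readout, S and P plane fluorescence; read-out basis: percent inhibition from loss of millipolarization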
# Statin myotox sup: suppressors of simvastatin-induced myotoxicity in C2C12 myotubes; AID 602340; rescue of ATP level, % at 7.49 µM; hit rate 0.78% among 330,000; ATP luminescence, 48 h; scaled: DMSO 0, geranylgeraniol control 100;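 active = mean ATP rescue above about 67%, or every replicate alone reaching that limit, limit read from the data, passing the limit was not always enough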;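 note: myotubes were challenged with 10 µM simvastatin during compound exposure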
# Starred values were filed as active, the others as inactive; nt = not tested or not shown. The list is not random: actives were taken first. Their share in the collection is about 2%.
SMILES,CAL PDZ FP-1,S100A4 inh HTS,CDK5 p35 inh,dFosB act,CAL PDZ FP-2,Statin myotox sup
CC1CN(CCCCOc2ccc(Cl)c3ccccc23)CC(C)O1 (stereo not given),43*,1,1,2,20,-4
COc1ccc(S(=O)(=O)N(C)C[C@H]2Oc3c(NC(=O)CCCCCC(=O)Nc4ccccc4N)cccc3C(=O)N([C@@H](C)CO)C[C@H]2C)cc1,nt,4,nt,nt,nt,nt
Cc1c(C(=O)N2CCOCC2)c(S(=O)(=O)Nc2ccc(C(C)C)cc2)c(C)n1C,48*,-30,0,-9,-1,-1
COc1ccccc1N1CC(C)(C)C(=O)N(C(=O)c2c(F)cccc2Cl)C1=S,81*,-1,0,-10,-1,-6
COc1ccc(NC(=O)N2C[C@H]3[C@@H](c4ccccc42)[C@H](CO)N3C(=O)C2CCCC2)cc1,nt,0,nt,nt,nt,-16
O=C(N/N=C\c1ccc(-c2ccccc2[N+](=O)[O-])o1)C1COc2cc3ccccc3cc2O1 (stereo not given),-3,nt,-1,-12,-1,3
Cc1cnc(C(=O)OCC(=O)c2ccccc2)cn1,4,94*,1,2,-2,-4
C[C@@H]1CN([C@@H](C)CO)C(=O)c2cccc(NC(=O)C3CC3)c2O[C@@H]1CN(C)S(C)(=O)=O,nt,124*,nt,nt,nt,-10
COc1ccc(-n2nnnc2C(CCSC)N2CCN(C/C=C/c3ccccc3)CC2)cc1 (stereo not given),nt,-4,nt,nt,nt,-4
CCc1cc(C(=O)NNC(=O)c2csc(N3CCOCC3)n2)sc1C,-2,-4,0,-10,-2,-5
Nc1nnc(SCC(=O)c2ccc([N+](=O)[O-])cc2)s1,35*,-1,-1,2,17,2
Cc1ccc2c(CC(=O)N3CCN(S(=O)(=O)c4ccc5c(c4)OCCO5)CC3)coc2c1,58*,nt,1,-5,0,-3
O=C(CCN1N=C(c2ccccc2)CCC1=O)NCCCN1CCOCC1,64*,2,-1,-4,-1,3
O=C(O)COc1ccccc1/C=N/NC(=O)CSc1nc2ccccc2n1Cc1ccccc1,-6,-7,-1,-9,-3,7
COc1ccc(CCNC(=O)CCn2c(=O)[nH]c3cc(OC)c(OC)cc3c2=O)cc1OC,40*,nt,1,-4,-1,nt
O=C(Cc1ccncc1)Nc1ccc2c(c1)[C@H]1C[C@@H](CC(=O)NC3CCCCC3)O[C@H](CO)[C@H]1O2,nt,-2,nt,nt,nt,-12
CCN(CC)c1ccc(/C=N/N2CCN(c3ccccn3)CC2)cc1,43*,-8,1,0,0,-12
O=C(CSc1nc2c(sc3ccccc32)c(=O)n1Cc1ccccc1)NCC1CCCO1 (stereo not given),4,nt,0,13,89*,nt
CN(C)Cc1cn(CC[C@@H]2CC[C@H](NC(=O)Cc3cccnc3)[C@H](CO)O2)nn1,nt,-2,nt,nt,nt,21
COc1ccc(S(=O)(=O)N(C)C[C@H]2Oc3ccc(NC(=O)CCCCCC(=O)Nc4ccccc4N)cc3CC(=O)N([C@H](C)CO)C[C@@H]2C)cc1,nt,-4,nt,nt,nt,8
Cc1c(C(=O)N/N=C/c2c(O)ccc3ccccc23)nnn1-c1nonc1N,-3,0,1,38*,-2,20
CCCn1c(C2CCCN2c2nc(-c3cccc(Br)c3)cs2)nc2cc(Cl)c(Cl)cc21 (stereo not given),-2,-7,-2,1,-2,117*
CNC(=O)COC(=O)c1nc(-n2nc(C)cc2C)ccc1Cl,-3,nt,4,-1,0,80*
Cn1c(CN2CCOCC2)nnc1SCC(N)=O,1,nt,1,1,-2,3
Cc1ccc2nc(SCC(=O)O)nc(C)c2c1,17,nt,1,-8,-2,1
SMILES,CAL PDZ FP-1,S100A4 inh HTS,CDK5 p35 inh,dFosB act,CAL PDZ FP-2,Statin myotox sup
CCOc1nnc(C)c2c(C)n(-c3ccc(Cl)cc3)nc12,-2,nt,1,-3,-1,119*
O=C(COc1ccccc1)N1CCN(c2nnc(-c3ccccc3)c3ccccc23)CC1,-1,nt,-2,-13,-2,79*
CC(C)CNC(=O)COC(=O)c1n[nH]c2ccccc12,61*,6,-1,-11,8,nt
CC(C)C(C(=O)O)N1C(=O)/C(=C/c2cccn2C)SC1=S (stereo not given),nt,-5,-7,-4,0,nt
COc1ccc(C(=O)N2CCCC(CO)C2)cc1OC1CCN(C(C)C)CC1 (stereo not given),nt,1,nt,nt,nt,-4
Cc1ccc(Sc2c([N+](=O)[O-])c(=O)n(C)c3ccccc23)cc1,-7,-8,1,3,0,90*
COc1ccc2c3c([nH]c2c1)[C@H](CO)N(Cc1ccc(F)cc1)CC31CCN(C(C)=O)CC1,nt,-5,nt,nt,nt,nt
COc1ccc(N2C(=O)CC(C#N)=C2N)cc1,3,-2,0,3,0,nt
Cc1ccc2nc3c(cc2c1)c(NC(=O)c1ccccn1)nn3CC(C)C,-2,nt,0,8,-2,1
O=C(O)/C=C/c1cccnc1,-3,2,0,1,1,4
O=C(Cn1ncc(N2CCOCC2)c(Cl)c1=O)c1ccc(Cl)cc1,34*,-5,0,-6,0,-1
COc1ccc(Cl)cc1NC(=O)CCN1C(=O)NC(C)(C)C1=O,-5,0,0,4,0,4
Cn1c(N=Nc2ccc(N3CCOCC3)cc2)[n+](C)c2ccccc21,19,-13,20,40*,0,nt
COc1ccc(N(C(=O)c2ccco2)C(C(=O)NC2CCCC2)c2cccs2)cc1 (stereo not given),-5,-3,-1,-8,0,-3
C[C@@H]1CCCCO[C@H](CN(C)S(=O)(=O)c2ccc(F)cc2)[C@H](C)CN([C@@H](C)CO)C(=O)c2cc(NS(C)(=O)=O)ccc2O1,nt,-4,nt,nt,nt,81*
O=C(CCCCn1c(=O)c2ccccc2n(CC(=O)NC2CCCC2)c1=O)NC1CCCC1,4,nt,0,2,-1,81*
Cc1ccc2c(c1)NC(=O)C(CC(=O)Nc1ccc(CN3CCC(C)CC3)cc1)O2 (stereo not given),nt,nt,1,-1,0,3
Cc1ccc(C(=O)N2CCSCC2)cc1,5,-4,0,-7,0,103*
C[C@@H]1CN([C@@H](C)CO)C(=O)c2cc(NC(=O)c3ccncc3)ccc2O[C@@H]1CN(C)S(=O)(=O)c1ccc(Cl)cc1,nt,-31,nt,nt,nt,-11
CCc1nnc(NC(=O)CCC2CCCCC2)s1,-1,4,1,-4,0,nt
c1ccc2c(c1)nc(-c1ccncc1)n2CCNc1nc(CN2CCCCC2)cs1,1,2,-1,-3,-1,88*
CCCNC(=O)CCc1c(C)nc2nc(-c3cc(OC)cc(OC)c3)nn2c1C,46*,nt,1,-17,-1,-6
COc1ccc(C2/C=C\CN(S(=O)(=O)c3cccc4cccnc34)CC(=O)N2Cc2ccc(F)cc2)cc1 (stereo not given),-1,91*,-1,6,0,12
O=C(CSc1nc2c(sc3ccccc32)c(=O)n1CCCN1CCOCC1)NCC1CCCO1 (stereo not given),2,6,-1,-12,1,1
CCn1c2ccccc2c2cc(NC(=O)COC(=O)c3ccc(O)cc3)ccc21,-3,-3,1,15,-3,-46

# High-throughput results deposited in PubChem BioAssay by Broad Institute.
